Screens: PubChem BioAssay, Johns Hopkins Ion Channel Center
Shown are actives, neighbours in structure and some others; about 3.7% of the full set was active somewhere.
KCNQ1 pot = potentiators or activators of human KCNQ1 potassium channel | P51787 | CHO-K1 KCNQ1, thallium flux FluxOR fluorescence; stronger effect = higher value | B-score at 10 µM | 310,000 tested, 0.35% active | AID 2648;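 active = fluorescence ratio B-score, a plate-corrected score, at least three library SD, with initial intensity B-score within 5 SD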
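Assay system: CHO-K1 cells stably expressing KCNQ1. Medium: assay buffer for compound exposure, DMSO matched across wells. Timing: 37 °C overnight plating, 90-min dark dye load, 20-min compound pretreatment. Signal: kinetic FluxOR fluorescence, 10 s baseline plus 110 s post-stimulus.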
KCNK3 inh = human KCNK3 channel inhibition, primary screen | CHO-KCNK3 thallium flux, FluxOR fluorescence; stronger effect = lower value | 340,000 tested, 0.84% active | O14649 | B-score at 10 µM;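 active = B-score under library mean minus 4 SD, starting fluorescence ratio at most library mean plus 5 SD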;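 note: more negative B-score means stronger inhibition of thallium flux through KCNK3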
Kir21 block = inhibitors of mouse Kir2.1 inward-rectifier potassium channel; P35561; HEK293-Kir2.1, FluxOR thallium flux fluorescence; stronger effect = lower value; B-score at 10 µM; 310,000 tested, 0.85% active; AID 1672;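 active = fluorescence ratio B-score at or below minus 3 SD of library scores, with starting-brightness B-score within 2 SD, cut at about -4.2 in these data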;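 note: channel flux triggered by added potassium and thallium sulfate stimulus; B-score of peak minus minimum fluorescence over baseline after thallium stimulus; more negative B-score means stronger Kir2.1 block with less thallium influx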
KCNK9 inh-1 = inhibitors of human KCNK9 two-pore domain potassium channel. HEK293 KCNK9, FluxOR thallium flux fluorescence; stronger effect = lower value. B-score at 10 µM. 310,000 tested, 1.2% active. AID 488922;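 active = ratio B-score over 3 SD below the library mean, with starting fluorescence within 5 SD of its mean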;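 note: negative B-score means less thallium flux so channel inhibition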
KCNQ1 block = human KCNQ1 channel inhibition; P51787; 310,000 tested, 1.3% active; B-score at 10 µM; AID 2642; CHO-K1 KCNQ1, FluxOR thallium flux fluorescence; stronger effect = higher value;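 active = compounds whose thallium flux B-score, printed positive for inhibition, exceeds three library SD while starting fluorescence stays within three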;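 note: channel opened by potassium depolarization with thallium stimulus after 20 min compound exposure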
hERG protect = compounds protecting human hERG from proarrhythmic drug block; Q12809; CHO-hERG, FluxOR thallium flux, dofetilide IC70 present; activation (rescue from dofetilide block), less the hit threshold, % at 10 µM; 310,000 tested, 0.51% active;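 active = activation above the mean of controls blocked by dofetilide plus 5 SD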;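 note: thallium influx through hERG after potassium depolarization seen as dye fluorescence rise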
hERG ctr = blocks human hERG, in counter-screen for Kir2.1 inhibitors; shares compounds with Kir21 block; hERG-expressing cells, thallium flux; inhibition, % at 10 µM; 320 tested, 20% active; AID 2236;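 note: host cells are CHO cells stably expressing hERG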
KCNK9 inh-2 = tests whether Kir2.1 inhibitors also affect human KCNK9 | KCNK9-expressing cells, ion flux inhibition | inhibition, % at 10 µM | shares compounds with Kir21 block | 320 tested, 5% active
Kir21 ephys inh = inhibitors of mouse Kir2.1 potassium channel. shares compounds with Kir21 block. Kir2.1 cells, automated patch-clamp current inhibition. inhibition, % at 25 µM. 320 tested, 71% active. AID 463252
KCNQ1 inh valid = reconfirmed blocker of the human KCNQ1 potassium channel; shares compounds with KCNQ1 block; KCNQ1 cell line, FluxOR thallium flux fluorescence; inhibition, % at 10 µM; 1,600 tested, 93% active; AID 588353;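 active = primary screen active, with duplicate mean exceeding buffer control mean plus 3 SD of buffer wells, cut at about 28% in these data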;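 note: 0% = buffer control ratio and 100% = XE991 inhibitor control ratio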
CHO KCNQ1 ctr = counter-screen for KCNQ1 inhibitors: effect in parental CHO cells; shares compounds with KCNQ1 block; parental CHO-K1, FluxOR thallium flux fluorescence ratio; stronger effect = lower value; zero means no signal rise above baseline; fluorescence ratio (Tl flux) at 10 µM; 1,600 tested, 21% active; AID 588366;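 active = mean of duplicate thallium-flux fluorescence ratios in parental host cells more than 5 SD below the buffer control mean, cut at about 0.38 in these data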;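 note: ratio is peak minus minimum fluorescence divided by baseline fluorescence; actives read low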
KCNQ2 spec = selectivity of KCNQ1 inhibitors: inhibition of rat KCNQ2 channel | shares compounds with KCNQ1 block | KCNQ2 cells, FluxOR thallium flux fluorescence | inhibition, % at 10 µM | 1,600 tested, 71% active | AID 651746;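 active = mean percent inhibition of the KCNQ2 thallium signal more than 5 SD above the buffer-only control wells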;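 note: KCNQ2 expressed in CHO cells; 0% = buffer control wells and 100% = XE-991 inhibitor control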
KCNQ1-KCNE1 inh = human KCNQ1/KCNE1 inhibition in KCNQ1 specificity screen; shares compounds with KCNQ1 block; KCNQ1/KCNE1 cells, FluxOR thallium flux fluorescence; inhibition, % at 10 µM; 1,600 tested, 77% active;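 active = mean percent inhibition of duplicate wells above the buffer-only control mean plus 3 SD of those controls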;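 note: 0% = buffer only wells and 100% = XE-991 inhibitor control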
KCNK9 inh conf = human KCNK9 inhibitor confirmation; 4,900 tested, 43% active; shares compounds with KCNK9 inh-1; inhibition, % at 10 µM; HEK293 KCNK9 cells, FluxOR thallium flux fluorescence;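 active = thallium signal inhibited by more than 5 SD of the compound-free buffer control wells, on both duplicate plates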;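 note: 0% = assay buffer control wells without compound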
Kir21 sel = selectivity of KCNK9 modulators against mouse Kir2.1 | shares compounds with KCNK9 inh-1 | Kir2.1 cells, FluxOR thallium flux fluorescence | inhibition, % at 10 µM | 4,900 tested, 4% active;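 active = thallium signal drop more than 5 SD beyond the mean of the no-compound control wells, seen in both duplicate plates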;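 note: signal is fluorescence rise after thallium addition divided by baseline fluorescence; plate controls were assay buffer only for no effect and full block by chlorpromazine control for full effect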
HEK293 Tl ctr = second counter-screen for KCNK9 modulators: effect in non-induced cells; 4,900 tested, 40% active; shares compounds with KCNK9 inh-1; non-induced KCNK9-HEK293, FluxOR thallium flux; inhibition, % at 10 µM;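 active = thallium signal drop beyond 5 SD of the untreated control mean, on both duplicate plates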;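 note: plate controls were buffer only IC0 wells for no effect and SID17386958 at its maximal inhibitory level for full effect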
KCNK3 confirm = confirmation of human KCNK3 two-pore domain potassium channel inhibitors; 2,400 tested, 99% active; ratio percent of control, % at 10 µM; CHO-KCNK3 thallium flux, FluxOR fluorescence; 0% buffer, 100% carvedilol maximal block; shares compounds with KCNK3 inh;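 active = ratio percent of control, averaged over triplicates, above buffer control mean plus 5 SD, cut at about 64% in these data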;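 note: ratio is the fluorescence rise from min to max over baseline after thallium stimulus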
KCNK3 uninduced = KCNK3 inhibitor counter-screen hit in non-induced cells; thallium flux ratio (lower = more inhibition) at 10 µM; 2,400 tested, 40% active; AID 651747; non-induced KCNK3 parental cells, FluxOR thallium flux; stronger effect = lower value; shares compounds with KCNK3 inh;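 active = thallium flux ratio, averaged over three wells, more than 5 SD below the buffer control mean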;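 note: host cells are CHO cells without KCNK3 induction; ratio is peak minus trough fluorescence over baseline then normalized to buffer controls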
* hit, by the source's call; i = inactive; / = not tested or not shown. Unless noted, the rule behind the calls is not given here.

SMILES	KCNQ1 pot	KCNK3 inh	Kir21 block	KCNK9 inh-1	KCNQ1 block	hERG protect	hERG ctr	KCNK9 inh-2	Kir21 ephys inh	KCNK9 inh conf	Kir21 sel	HEK293 Tl ctr	others
C=CCSc1nc2sc(C)c(C)c2c(=O)n1CC=C	i	i	1.1	i	i	-5.3	/	/	/	/	/	/
Cc1cc(C)c(C)c(OCCCCN(C)Cc2ccccc2)c1	i	i	-7.28*	i	i	-5.8	i	i	8.7%*	i	46.5%*	i
CCCCn1c(N)c(N(CCOC)C(=O)CC2CCCCC2)c(=O)[nH]c1=O	/	i	/	/	/	/	/	/	/	/	/	/
CCCC1=NN(C(=O)C(=O)Nc2ccc(Br)cc2)C(O)(C(F)(F)F)C1 (configuration not stated)	i	i	-0.22	i	i	-9.2	/	/	/	/	/	/
O=C(O)c1cnn(-c2nc(-c3ccc(Cl)c(Cl)c3)cs2)c1C(F)(F)F	i	i	3.04	i	i	-3.5	i	i	i	i	i	i
Cc1cc(C)c2sc(N(CCN(C)C)C(=O)c3ccc4ccccc4c3)nc2c1	i	i	0.94	i	i	-15.7	/	/	/	/	/	/
Cn1c(N)c(C(=O)COC(=O)/C=C/c2ccccc2)c(=O)n(C)c1=O	/	i	/	/	/	/	/	/	/	/	/	/
Cc1ccc(C)c(N=Nc2ccc(O)c3ncccc23)c1	i	i	0.98	i	i	-6.1	/	/	/	/	/	/
CCOC(=O)CSc1nc(Cc2ccccc2)nc2ccccc12	i	i	-5.99*	-13.4*	i	-12.0	i	i	31.9%*	36.0%*	i	i	KCNK3 confirm=96.3*;KCNK3 uninduced=i
COc1cccc(C(C)NC(=S)NCc2ccc(Cl)cc2)c1 (configuration not stated)	i	i	-7.85*	i	8*	-19.9	i	i	31.4%*	/	/	/	KCNQ1 inh valid=0.0;CHO KCNQ1 ctr=0.524;KCNQ2 spec=i;KCNQ1-KCNE1 inh=i
